Measurements published in ChEMBL document CHEMBL2390922, “Synthesis and biological evaluation of sulforaphane derivatives as potential antitumor agents” (Eur J Med Chem, 2013).
The source made the active and inactive calls. No cut-off for these calls is given here.

test system: HepG2; test: Induction of apoptosis in human HepG2 cells assessed as late apoptotic cells at 10 uM after 48 hrs by Annexin-V-FITC/propidium iodide staining-based flow cytometric analysis (reference value: 0.29%); assay type: functional; conditions: not given

Row | Structure (SMILES) | Activity [%]
1 | C[S+]([O-])CCCCN=C=S (stereo not given) [SULFORAPHANE] | 1.22
2 | [O-][S+](CCCCN=C=S)Cc1ccccc1 (stereo not given) | 10.91

test system: MCF7; test: Cytotoxicity against human MCF7 cells after 72 hrs by MTT assay; assay type: functional, cell-based; conditions: MCF7, 72 h
Procedure, shortened: (§1)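 Cells were grown in RPMI-1640 or DMEM with 10% NBS or FBS and 100 U/mL penicillin, at 37 °C under 5% CO₂. After 72 h with a range of compound concentrations, MTT was added for a further 4 h at 37 °C. Formazan was dissolved in DMSO and absorbance read at 570 and 630 nm. Assays ran in triplicate across three independent experiments, and IC₅₀ was calculated for 50% loss of viability.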

Row | Structure (SMILES) | IC50 [µM]
3 | O=S(=O)(CCCCN=C=S)Cc1ccccc1 | 7.55
4 | [O-][S+](CCCCN=C=S)Cc1cccs1 (stereo not given) | 4.14
5 | COc1ccc(C[S+]([O-])CCCCN=C=S)cc1 (stereo not given) | 8.89
6 | O=[N+]([O-])c1ccc(C[S+]([O-])CCCCN=C=S)cc1 (stereo not given) | 7.77
7 | C[S+]([O-])CCCCN=C=S (stereo not given) [SULFORAPHANE] | 17.7
8 | [O-][S+](CCCCN=C=S)Cc1ccccc1 (stereo not given) | 3.3

test system: HepG2; test: Induction of apoptosis in human HepG2 cells assessed as early apoptotic cells at 20 uM after 48 hrs by Annexin-V-FITC/propidium iodide staining-based flow cytometric analysis (reference value: 0.14%); assay type: functional; conditions: not given

Row | Structure (SMILES) | Activity [%]
9 | C[S+]([O-])CCCCN=C=S (stereo not given) [SULFORAPHANE] | 0.9
10 | [O-][S+](CCCCN=C=S)Cc1ccccc1 (stereo not given) | 0.24

test system: HepG2; test: Cell cycle arrest in human HepG2 cells assessed as decrease in accumulation at G0/G1 phase after 48 hrs by DAPI staining-based flow cytometric analysis; assay type: functional; conditions: not given
Procedure, shortened: (§2)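 HepG2 cells were exposed for 48 h to 5, 10 or 20 of each agent, alongside a vehicle control. About […] cells were harvested and washed twice in PBS. DNA content was read by flow cytometry on 10,000 events, giving the percentage of cells in each phase relative to control.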

Row | Structure (SMILES) | Activity
11 | C[S+]([O-])CCCCN=C=S (stereo not given) [SULFORAPHANE] | Dose-dependent effect
12 | [O-][S+](CCCCN=C=S)Cc1ccccc1 (stereo not given) | Dose-dependent effect

biological target: T1, Nuclear factor erythroid 2-related factor 2 (Homo sapiens) (UniProt Q16236); test: Activation of NRF2 in human HepG2 cells at 20 uM by spectrophotometric analysis; assay type: cell-based; conditions: TDE = time-dependent effect
T1 sequence (whole entry): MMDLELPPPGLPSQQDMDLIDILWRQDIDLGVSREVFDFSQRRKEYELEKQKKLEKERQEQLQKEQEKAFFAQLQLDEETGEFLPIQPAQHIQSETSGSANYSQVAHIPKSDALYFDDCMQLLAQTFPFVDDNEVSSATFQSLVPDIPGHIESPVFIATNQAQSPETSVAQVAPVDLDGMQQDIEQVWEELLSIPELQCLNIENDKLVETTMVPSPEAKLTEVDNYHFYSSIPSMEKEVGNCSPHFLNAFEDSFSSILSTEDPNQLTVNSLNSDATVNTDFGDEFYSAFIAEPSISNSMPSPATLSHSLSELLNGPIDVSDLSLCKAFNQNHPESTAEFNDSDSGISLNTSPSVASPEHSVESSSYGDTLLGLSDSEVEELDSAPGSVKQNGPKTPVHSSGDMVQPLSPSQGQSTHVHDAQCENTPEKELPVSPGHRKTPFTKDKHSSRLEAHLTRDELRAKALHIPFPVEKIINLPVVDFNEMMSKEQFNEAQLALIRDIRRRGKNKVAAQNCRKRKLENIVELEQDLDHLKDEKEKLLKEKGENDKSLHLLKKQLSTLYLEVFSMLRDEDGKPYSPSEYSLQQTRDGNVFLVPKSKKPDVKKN
Procedure, shortened: (§3)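 HepG2 cells treated 2, 4 and 8 h at 20 µM, or 6 h at 5, 10 and 20 µM. Nuclear extracts were prepared by hypotonic lysis and detergent, then 14,000 g spin at 4 °C. Nrf2 DNA-binding was measured by TransAM ELISA: nuclear extract incubated 1 h at room temperature in wells, anti-Nrf2 (1:1000) 1 h, HRP secondary (1:1000), developing solution 2-15 min, stop solution.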

Row | Structure (SMILES) | Activity
13 | C[S+]([O-])CCCCN=C=S (stereo not given) [SULFORAPHANE] | tde
14 | [O-][S+](CCCCN=C=S)Cc1ccccc1 (stereo not given) | tde

test system: HepG2; test: Cell cycle arrest in human HepG2 cells assessed as accumulation at S phase at 20 uM after 48 hrs by DAPI staining-based flow cytometric analysis relative to control; assay type: functional; conditions: not given
Procedure, shortened: (§4)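 HepG2 cells cultured at 37 °C, 5% CO2, exposed 48 h to 5, 10 or 20 µM. Cells harvested, washed twice in PBS, and DNA content of 10,000 events read by flow cytometry. Phase proportions compared with vehicle control; significance at p<0.05 and p<0.01.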

Row | Structure (SMILES) | Activity [%]
15 | C[S+]([O-])CCCCN=C=S (stereo not given) [SULFORAPHANE] | 5.9
16 | [O-][S+](CCCCN=C=S)Cc1ccccc1 (stereo not given) | 9.11

test system: HepG2; test: Induction of apoptosis in human HepG2 cells assessed as early apoptotic cells at 10 uM after 48 hrs by Annexin-V-FITC/propidium iodide staining-based flow cytometric analysis (reference value: 0.14%); assay type: functional; conditions: not given

Row | Structure (SMILES) | Activity [%]
17 | C[S+]([O-])CCCCN=C=S (stereo not given) [SULFORAPHANE] | 0.44
18 | [O-][S+](CCCCN=C=S)Cc1ccccc1 (stereo not given) | 0.72

test system: HepG2; test: Cytotoxicity against human HepG2 cells after 72 hrs by MTT assay; assay type: functional, cell-based; conditions: HepG2, 72 h; procedure, shortened: as §1

Row | Structure (SMILES) | IC50 [µM]
19 | O=S(=O)(CCCCN=C=S)Cc1ccccc1 | 8.49
20 | [O-][S+](CCCCN=C=S)Cc1cccs1 (stereo not given) | 3.82
21 | COc1ccc(C[S+]([O-])CCCCN=C=S)cc1 (stereo not given) | 4.62
22 | O=[N+]([O-])c1ccc(C[S+]([O-])CCCCN=C=S)cc1 (stereo not given) | 3.18
23 | C[S+]([O-])CCCCN=C=S (stereo not given) [SULFORAPHANE] | 14.1
24 | [O-][S+](CCCCN=C=S)Cc1ccccc1 (stereo not given) | 2.85

test system: HepG2; test: Cell cycle arrest in human HepG2 cells assessed as accumulation at G2/M phase at 5 to 20 uM after 48 hrs by DAPI staining-based flow cytometric analysis; assay type: functional; conditions: not given; procedure, shortened: as §4

Row | Structure (SMILES) | Activity
25 | C[S+]([O-])CCCCN=C=S (stereo not given) [SULFORAPHANE] | Active
26 | [O-][S+](CCCCN=C=S)Cc1ccccc1 (stereo not given) | Active

test system: not listed separately; test: Cytotoxicity against human SH-SY5Y cells after 72 hrs by MTT assay; assay type: functional, cell-based; conditions: not given; procedure, shortened: as §1

Row | Structure (SMILES) | IC50 [µM]
27 | O=S(=O)(CCCCN=C=S)Cc1ccccc1 | 4.78
28 | [O-][S+](CCCCN=C=S)Cc1cccs1 (stereo not given) | 5.31
29 | COc1ccc(C[S+]([O-])CCCCN=C=S)cc1 (stereo not given) | 2.79
30 | O=[N+]([O-])c1ccc(C[S+]([O-])CCCCN=C=S)cc1 (stereo not given) | 7.23
31 | C[S+]([O-])CCCCN=C=S (stereo not given) [SULFORAPHANE] | 13.3
32 | [O-][S+](CCCCN=C=S)Cc1ccccc1 (stereo not given) | 5.21

test system: HepG2; test: Cell cycle arrest in human HepG2 cells assessed as accumulation at S phase after 48 hrs by DAPI staining-based flow cytometric analysis; assay type: functional; conditions: not given; procedure, shortened: as §2

Row | Structure (SMILES) | Activity
33 | C[S+]([O-])CCCCN=C=S (stereo not given) [SULFORAPHANE] | Dose-dependent effect
34 | [O-][S+](CCCCN=C=S)Cc1ccccc1 (stereo not given) | Dose-dependent effect

biological target: T1, Nuclear factor erythroid 2-related factor 2 (Homo sapiens); test: Activation of NRF2 in human HepG2 cells after 6 hrs by spectrophotometric analysis; assay type: cell-based; conditions: not given; procedure, shortened: as §3

Row | Structure (SMILES) | Activity
35 | C[S+]([O-])CCCCN=C=S (stereo not given) [SULFORAPHANE] | Dose-dependent effect
36 | [O-][S+](CCCCN=C=S)Cc1ccccc1 (stereo not given) | Dose-dependent effect

test system: HepG2; test: Induction of apoptosis in human HepG2 cells assessed as early apoptotic cells at 5 uM after 48 hrs by Annexin-V-FITC/propidium iodide staining-based flow cytometric analysis (reference value: 0.14%); assay type: functional; conditions: not given

Row | Structure (SMILES) | Activity [%]
37 | C[S+]([O-])CCCCN=C=S (stereo not given) [SULFORAPHANE] | 0.15
38 | [O-][S+](CCCCN=C=S)Cc1ccccc1 (stereo not given) | 0.39

test system: HepG2; test: Induction of apoptosis in human HepG2 cells assessed as late apoptotic cells at 20 uM after 48 hrs by Annexin-V-FITC/propidium iodide staining-based flow cytometric analysis (reference value: 0.29%); assay type: functional; conditions: not given

Row | Structure (SMILES) | Activity [%]
39 | C[S+]([O-])CCCCN=C=S (stereo not given) [SULFORAPHANE] | 4.19
40 | [O-][S+](CCCCN=C=S)Cc1ccccc1 (stereo not given) | 25.33

test system: HCT-116; test: Cytotoxicity against human HCT116 cells after 72 hrs by MTT assay; assay type: functional, cell-based; conditions: HCT-116, 72 h; procedure, shortened: as §1

Row | Structure (SMILES) | IC50 [µM]
41 | O=S(=O)(CCCCN=C=S)Cc1ccccc1 | 6.28
42 | [O-][S+](CCCCN=C=S)Cc1cccs1 (stereo not given) | 3.21
43 | COc1ccc(C[S+]([O-])CCCCN=C=S)cc1 (stereo not given) | 5.46
44 | O=[N+]([O-])c1ccc(C[S+]([O-])CCCCN=C=S)cc1 (stereo not given) | 2.83
45 | C[S+]([O-])CCCCN=C=S (stereo not given) [SULFORAPHANE] | 11.6
46 | [O-][S+](CCCCN=C=S)Cc1ccccc1 (stereo not given) | 3.66

test system: Vero; test: Cytotoxicity against African green monkey Vero cells after 72 hrs by MTT assay; assay type: cell-based; conditions: Chlorocebus sabaeus

Row | Structure (SMILES) | IC50 [µM]
47 | O=S(=O)(CCCCN=C=S)Cc1ccccc1 | 7.17
48 | [O-][S+](CCCCN=C=S)Cc1cccs1 (stereo not given) | 6.22
49 | COc1ccc(C[S+]([O-])CCCCN=C=S)cc1 (stereo not given) | 3.71
50 | O=[N+]([O-])c1ccc(C[S+]([O-])CCCCN=C=S)cc1 (stereo not given) | 3.36
51 | C[S+]([O-])CCCCN=C=S (stereo not given) [SULFORAPHANE] | 13.7
52 | [O-][S+](CCCCN=C=S)Cc1ccccc1 (stereo not given) | 4.85

test system: HepG2; test: Induction of apoptosis in human HepG2 cells assessed as late apoptotic cells at 5 uM after 48 hrs by Annexin-V-FITC/propidium iodide staining-based flow cytometric analysis (reference value: 0.29%); assay type: functional; conditions: not given

Row | Structure (SMILES) | Activity [%]
53 | C[S+]([O-])CCCCN=C=S (stereo not given) [SULFORAPHANE] | 0.73
54 | [O-][S+](CCCCN=C=S)Cc1ccccc1 (stereo not given) | 1.78

test system: A549; test: Cytotoxicity against human A549 cells after 72 hrs by MTT assay; assay type: functional, cell-based; conditions: A549, 72 h
Procedure, shortened: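 After 72 h with a range of compound concentrations, MTT was added for a further 4 h at 37 °C. Formazan was dissolved in DMSO and absorbance read at 570 and 630 nm. Assays ran in triplicate across three independent experiments, and IC₅₀ was calculated for 50% loss of viability.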

Row | Structure (SMILES) | IC50 [µM]
55 | O=S(=O)(CCCCN=C=S)Cc1ccccc1 | 8.89
56 | [O-][S+](CCCCN=C=S)Cc1cccs1 (stereo not given) | 8.41
57 | COc1ccc(C[S+]([O-])CCCCN=C=S)cc1 (stereo not given) | 32.5
58 | O=[N+]([O-])c1ccc(C[S+]([O-])CCCCN=C=S)cc1 (stereo not given) | 14.3
59 | C[S+]([O-])CCCCN=C=S (stereo not given) [SULFORAPHANE] | 22
60 | [O-][S+](CCCCN=C=S)Cc1ccccc1 (stereo not given) | 7.41
